The results in this text go back to ChEMBL document CHEMBL1156815, “Synthesis and opioid activity of enantiomeric N-substituted 2,3,4,4a,5,6,7,7a-octahydro-1H-benzofuro[3,2-e]isoquinolines” (J Med Chem, 2010).

Each structure is given as a SMILES string. pKd, pKi: −log10 of the molar value. Bounds are passed on as bounds.

Assay [1] is described as follows: Displacement of [3H]di-O-tolyguanidine from sigma2 receptor in rat brain homogenate. The format is tissue-based. Background: Displacement assays read how much labelled ligand stays bound in the presence of the test substance.
In assay [2] the target is T1, Kappa-type opioid receptor (Homo sapiens, UniProt P41145). Particulars: CHO.
Assay [3] in a line: Binding affinity to sigma receptor.
The target of assay [4] is T1, Kappa-type opioid receptor. Put plainly: biochemical. The format is cell-based, CHO.
In assay [5] the target is T2, Delta-type opioid receptor (Homo sapiens, UniProt P41143). Put plainly: Displacement of [125I]OXY from human delta opioid receptor expressed in CHO cells. The format is cell-based.
Assay [6] deals with Sigma non-opioid intracellular receptor 1 (Rattus norvegicus, UniProt Q9R0C9). Put plainly: Displacement of [3H](+)-pentazocine from sigma1 receptor in rat brain homogenate. It is filed as tissue-based. The gist of the method: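 Rat brain homogenate binding. Nonspecific binding defined with haloperidol. Means ± SEM from replicate assays.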
The target in assay [7] is T3, Mu-type opioid receptor (Homo sapiens, UniProt P35372). Put plainly: biochemical. The format is cell-based, CHO.
The species named for assay [8] is Homo sapiens. In words: Selectivity index, ratio of Ki for human kappa opioid receptor to human mu opioid receptor.
Assay [9] is filed under the species Rattus norvegicus. In words: Selectivity index, ratio of Ki for rat brain sigma2 receptor to Ki for rat brain sigma1 receptor.
For assay [10], the species on record is Homo sapiens. In words: Selectivity index, ratio of Ki for human delta opioid receptor to human mu opioid receptor.
Assay [11] has as its target T3, Mu-type opioid receptor. The following applies: CHO.
Assay [12] deals with T1, Kappa-type opioid receptor. The following applies: CHO. The source holds these as a separate data set.
Assay [13] has as its target T2, Delta-type opioid receptor. Put plainly: Binding affinity to human delta opioid receptor expressed in CHO cells. The format is cell-based.
Assay [14] deals with T3, Mu-type opioid receptor. Put plainly: Binding affinity to human mu opioid receptor expressed in CHO cells. The format is cell-based.
In assay [15] the target is T3, Mu-type opioid receptor. The following applies: CHO. This is another data set of the same source.
For assay [16], the target named is T2, Delta-type opioid receptor. Particulars: CHO.
The target in assay [17] is T2, Delta-type opioid receptor. In words: Agonist activity at human delta opioid receptor expressed in CHO cells assessed as stimulation of [35S]GTPgammaS binding relative to 500 nM SNC80. It is filed as functional, cell-based. In a few lines:
(§1)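 [35S]GTPgammaS binding stimulation at the delta receptor, n = 3, reported with SD.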
In general terms: GTPγS is a poorly hydrolysed GTP analogue; its binding reports G protein activation.

Assay [18] deals with T2, Delta-type opioid receptor. Put plainly: Agonist activity at human delta opioid receptor expressed in CHO cells assessed as stimulation of [35S]GTPgammaS binding. The format is functional, cell-based. The gist of the method:
as §1

T1 sequence (P41145 whole entry): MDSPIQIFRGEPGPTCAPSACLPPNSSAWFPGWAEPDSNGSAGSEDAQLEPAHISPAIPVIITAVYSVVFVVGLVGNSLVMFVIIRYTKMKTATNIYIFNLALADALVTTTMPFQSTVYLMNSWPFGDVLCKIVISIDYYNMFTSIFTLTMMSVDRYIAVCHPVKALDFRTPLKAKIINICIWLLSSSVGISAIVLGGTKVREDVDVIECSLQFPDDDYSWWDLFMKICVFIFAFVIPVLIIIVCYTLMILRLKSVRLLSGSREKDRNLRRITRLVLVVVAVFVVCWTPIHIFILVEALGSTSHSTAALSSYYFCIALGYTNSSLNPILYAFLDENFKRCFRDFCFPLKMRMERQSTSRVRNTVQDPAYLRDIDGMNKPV
T2 sequence (P41143 whole entry): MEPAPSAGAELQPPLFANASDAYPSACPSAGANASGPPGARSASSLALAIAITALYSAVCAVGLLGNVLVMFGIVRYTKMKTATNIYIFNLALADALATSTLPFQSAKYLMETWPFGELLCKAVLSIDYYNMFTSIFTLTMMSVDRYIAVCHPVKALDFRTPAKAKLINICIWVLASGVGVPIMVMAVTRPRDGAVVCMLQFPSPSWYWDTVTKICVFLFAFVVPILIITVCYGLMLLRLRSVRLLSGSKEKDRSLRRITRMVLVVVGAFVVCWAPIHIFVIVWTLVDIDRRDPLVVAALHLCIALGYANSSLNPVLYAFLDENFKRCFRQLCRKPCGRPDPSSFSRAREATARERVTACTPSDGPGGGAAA
T3 sequence (P35372 whole entry): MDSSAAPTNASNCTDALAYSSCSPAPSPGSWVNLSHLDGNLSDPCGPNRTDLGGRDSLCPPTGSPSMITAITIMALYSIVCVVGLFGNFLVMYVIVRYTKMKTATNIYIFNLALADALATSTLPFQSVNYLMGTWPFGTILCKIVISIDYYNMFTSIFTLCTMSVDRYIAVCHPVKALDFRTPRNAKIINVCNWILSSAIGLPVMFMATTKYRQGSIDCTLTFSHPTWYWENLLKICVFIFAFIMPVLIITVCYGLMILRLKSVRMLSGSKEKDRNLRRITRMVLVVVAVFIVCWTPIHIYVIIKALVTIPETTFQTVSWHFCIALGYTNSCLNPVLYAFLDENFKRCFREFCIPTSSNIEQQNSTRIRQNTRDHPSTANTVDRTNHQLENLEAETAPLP
Sequence of Sigma non-opioid intracellular receptor 1 (Q9R0C9 whole entry): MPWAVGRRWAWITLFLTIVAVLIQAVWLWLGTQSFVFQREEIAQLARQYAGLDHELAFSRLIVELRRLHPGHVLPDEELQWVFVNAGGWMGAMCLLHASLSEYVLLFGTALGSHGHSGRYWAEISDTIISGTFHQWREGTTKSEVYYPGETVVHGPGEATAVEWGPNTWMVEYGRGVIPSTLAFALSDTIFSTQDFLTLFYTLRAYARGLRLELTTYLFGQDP

On to `CC(C)=CCN1CC[C@@]2(C)c3cc(O)ccc3C[C@@H]1[C@@H]2C`, for which the negative logarithm of the Ki (pKi) in [1] was 7.25.

As for `C[C@@H](NC(=O)[C@@H](N)Cc1ccc(O)cc1)C(=O)NCC(=O)N(C)[C@@H](Cc1ccccc1)C(=O)NCCO`, the ED50 in assay [2] was determined as 8940 nM.

Turning to `Oc1cccc2c1O[C@H]1CCC[C@H]3CN(CC4CC4)CC[C@@]231` (racemic), in assay [3], the pKi was 7.68.

As to `CN1CC[C@]23c4cccc(O)c4O[C@H]2CCC[C@H]3C1` (stereo in doubt; (+)-1a), the pKi in assay [4] was 5.16; in assay [5], less than 5.00; in assay [6], 5.70.

As for `Oc1cccc2c1O[C@H]1CCC[C@H]3CN(CC4CC4)CC[C@@]231` (stereo in doubt; (+)-1b) [listing 1 of 2 here], the pKi was 6.16 in [4]; less than 5.00 in [5]; 5.99 in [1]; 5.88 in assay [7]; 6.70 in assay [6].

As to `Oc1cccc2c1O[C@H]1CCC[C@H]3CN(CC4CC4)CC[C@@]231` (stereo in doubt; (+)-1b) [listing 2 of 2 here], the Ratio Ki in assay [8] came out at 0.53; in assay [9], 5.1.

As to `Oc1cccc2c1O[C@H]1CCC[C@H]3CN(CCc4ccccc4)CC[C@@]231` (stereo in doubt; (+)-1c) [listing 1 of 2 here], the pKi in [4] was 5.91; in assay [5] it was 5.30; in assay [1], 6.58; in [7], 6.56; in assay [6], 6.88.

Take `Oc1cccc2c1O[C@H]1CCC[C@H]3CN(CCc4ccccc4)CC[C@@]231` (stereo in doubt; (+)-1c) [listing 2 of 2 here]: the results for the Ratio Ki in assay [10], in assay [8] and in assay [9] were 18, 4.5 and 2, respectively.

For `COc1cccc2c1O[C@H]1CCC[C@H]3CN(C)CC[C@@]231` (stereo in doubt; (+)-3a) [listing 1 of 2 here], the pKi in assay [4] was 5.14; in [5], less than 5.00; in [1] it was less than 5.00; in assay [7] it was 5.12; in assay [6], 6.18.

Take `COc1cccc2c1O[C@H]1CCC[C@H]3CN(C)CC[C@@]231` (stereo in doubt; (+)-3a) [listing 2 of 2 here]: the values for the Ratio Ki in [8] and in assay [9] were 0.95 and greater than 15, respectively.

Take `COc1cccc2c1O[C@H]1CCC[C@H]3CN(CC4CC4)CC[C@@]231` (stereo in doubt; (+)-3b) [listing 1 of 2 here]: the pKi in [4] was less than 5.00; in assay [5], less than 5.00; in [1], 5.36; in [7], less than 5.00; in assay [6], 7.21.

Turning to `COc1cccc2c1O[C@H]1CCC[C@H]3CN(CC4CC4)CC[C@@]231` (stereo in doubt; (+)-3b) [listing 2 of 2 here], the Ratio Ki in assay [9] came out at 71.

Take `COc1cccc2c1O[C@H]1CCC[C@H]3CN(CCc4ccccc4)CC[C@@]231` (stereo in doubt; (+)-3c) [listing 1 of 2 here]: the pKi was 5.94 in assay [4]; 5.08 in assay [5]; 5.59 in assay [1]; 6.84 in assay [7]; 6.56 in [6].

Regarding `COc1cccc2c1O[C@H]1CCC[C@H]3CN(CCc4ccccc4)CC[C@@]231` (stereo in doubt; (+)-3c) [listing 2 of 2 here], the values for the Ratio Ki in [10], in [8] and in [9] were 58, 7.9 and 9.2, respectively.

With `COc1cccc2c1O[C@H]1CCC[C@@H]3CN(C)CC[C@@]231` (stereo in doubt; (+)-4) [listing 1 of 2 here], the results for the pKi in [4], in assay [5] and in assay [7] were 5.73, less than 5.00 and less than 5.00, respectively.

For `COc1cccc2c1O[C@H]1CCC[C@@H]3CN(C)CC[C@@]231` (stereo in doubt; (+)-4) [listing 2 of 2 here], in [8], the Ratio Ki was less than 0.19.

`CN1CC[C@]23c4cccc(O)c4O[C@H]2CCC[C@@H]3C1` (stereo in doubt; (+)-5): the pKi in assay [4] (cho) and in assay [5] (cho) was less than 5.00 throughout.

On to `CN1CC[C@]23c4cccc(O)c4O[C@H]2CCC[C@H]3C1` (stereo in doubt; (-)-1a) [listing 1 of 2 here], for which the pKi is 7.85 in assay [4], 7.36 in [5], less than 5.00 in [1] and less than 5.00 in [6].

Turning to `CN1CC[C@]23c4cccc(O)c4O[C@H]2CCC[C@H]3C1` (stereo in doubt; (-)-1a) [listing 2 of 2 here], the ED50 in assay [11] came out at 19 nM. Also, the Ke in assay [12] is 80 nM.

Turning to `Oc1cccc2c1O[C@H]1CCC[C@H]3CN(CC4CC4)CC[C@@]231` (stereo in doubt; (-)-1b) [listing 1 of 2 here], the pKd in assay [13] is 7.70; in assay [14], 9.66. Moreover, the pKi in assay [4] was 10.00; in assay [5], 8.70; in assay [1] it was less than 5.00; in assay [7], 10.10; in assay [6] it was 6.40.

For the compound `Oc1cccc2c1O[C@H]1CCC[C@H]3CN(CC4CC4)CC[C@@]231` (stereo in doubt; (-)-1b) [listing 2 of 2 here], the Ke was determined as 0.22 nM in assay [15] and 20 nM in [16]. Further, in [2], the ED50 is 2.3 nM. Besides, the results for the Ratio Ki in assay [10], in [8] and in assay [9] were 25, 1.3 and greater than 25, respectively.

On to `Oc1cccc2c1O[C@H]1CCC[C@H]3CN(CCc4ccccc4)CC[C@@]231` (stereo in doubt; (-)-1c) [listing 1 of 2 here], for which the pKi in assay [4] is 7.82; in [5], 8.22; in assay [1] it was 5.27; in assay [7] it was 9.52; in assay [6] it was 6.62.

Regarding `Oc1cccc2c1O[C@H]1CCC[C@H]3CN(CCc4ccccc4)CC[C@@]231` (stereo in doubt; (-)-1c) [listing 2 of 2 here], the Emax in [17] amounted to 64%. For the same compound, the ED50 in assay [11] came to 10 nM; in [18], 148 nM. The Ke in [12] came out at 130 nM. Further, the results for the Ratio Ki in [10], in assay [8] and in assay [9] were 20, 50 and 23, respectively.

Consider `COc1cccc2c1O[C@H]1CCC[C@H]3CN(C)CC[C@@]231` (stereo in doubt; (-)-3a) [listing 1 of 2 here], for which the pKi was 5.46 in assay [4]; 5.01 in assay [5]; 5.13 in assay [1]; 6.63 in assay [7]; less than 5.00 in assay [6].

Take `COc1cccc2c1O[C@H]1CCC[C@H]3CN(C)CC[C@@]231` (stereo in doubt; (-)-3a) [listing 2 of 2 here]: the values for the Ratio Ki in assay [10], in assay [8] and in assay [9] were 41, 15 and less than 0.7, respectively.

On to `COc1cccc2c1O[C@H]1CCC[C@H]3CN(CC4CC4)CC[C@@]231` (stereo in doubt; (-)-3b) [listing 1 of 2 here], for which the pKi in assay [4] was 7.39; in [5] it was 6.26; in [1] it was 5.49; in [7], 7.52; in [6], 6.55.

Turning to `COc1cccc2c1O[C@H]1CCC[C@H]3CN(CC4CC4)CC[C@@]231` (stereo in doubt; (-)-3b) [listing 2 of 2 here], the Ratio Ki is 18 in assay [10], 1.4 in assay [8] and 11 in assay [9].

On to `COc1cccc2c1O[C@H]1CCC[C@H]3CN(CCc4ccccc4)CC[C@@]231` (stereo in doubt; (-)-3c) [listing 1 of 2 here], for which the pKi in assay [4] was 5.73; in [5], 6.31; in assay [1], 5.49; in assay [7], 7.62; in [6], 6.25.

For the compound `COc1cccc2c1O[C@H]1CCC[C@H]3CN(CCc4ccccc4)CC[C@@]231` (stereo in doubt; (-)-3c) [listing 2 of 2 here], the Ratio Ki in assay [10] came to 20; in assay [8], 77; in assay [9] it was 5.8.

Consider `COc1cccc2c1O[C@H]1CCC[C@@H]3CN(C)CC[C@@]231` (stereo in doubt; (-)-4) [listing 1 of 2 here], for which the pKi in [4] is 6.25; in assay [5], 5.98; in assay [7] it was 7.57.

As for `COc1cccc2c1O[C@H]1CCC[C@@H]3CN(C)CC[C@@]231` (stereo in doubt; (-)-4) [listing 2 of 2 here], the Ratio Ki in [10] worked out at 39; in assay [8], 21.

For the compound `CN1CC[C@]23c4cccc(O)c4O[C@H]2CCC[C@@H]3C1` (stereo in doubt; (-)-5), the pKi in assay [4] and in assay [5] was less than 5.00 in each case.

Compound `CC(C)=CCN1CC[C@]2(C)c3cc(O)ccc3C[C@H]1[C@H]2C` [(+)-PENTAZOCINE] showed a pKi in [1] of 5.87.

On to `C=CCN1CC[C@]23c4c5ccc(O)c4O[C@H]2C(=O)CC[C@@]3(O)[C@H]1C5` [NALOXONE], for which the pKi in assay [1] was less than 5.00.

A word on the pKi: it is the Ki on a negative log10 scale, so that one unit is a factor of ten. High values mean a small Ki, low ones a large Ki. What is called pKd is the negative decadic logarithm of the Kd, by convention in mol/L. Low values mean a large Kd, high ones a small Kd. For orientation: Emax means the greatest response seen or fitted, relative to the assay's reference.
